Source: PubChem BioAssay
CAL PDZ FP-1 = inhibitors of human CAL PDZ peptide binding; 330,000 compounds, 0.02% hits; inhibition, % at 20 µM; purified CAL PDZ, TMR-peptide fluorescence polarization, 1 h; Q9HD26;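 active means highest replicate inhibition of at least 40%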;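 further: plate controls were DMSO neutral control wells for no effect and unlabeled competitor peptide control wells for full effect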
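material = purified tagged CAL PDZ domain construct (CerCALP) | buffer or medium = sodium phosphate/NaCl buffer pH 7.4 with TCEP, IgG, Thesit | reagent = TMR-labelled reporter peptide T*-PRC34 bound in PDZ groove | incubation = 1 h room-temperature incubation prior to read | measured by = fluorescence polarization (mP) | evaluation = percent inhibition from loss of millipolarization | control set = unlabelled peptide and DMSO controls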
LANA DNA inh = inhibitors of KSHV LANA C-terminal domain DNA binding; MBP-C-LANA/FAM-LBS DNA binding, fluorescence polarization; inhibition, % at 9 µM; 340,000 compounds, 0.078% hits;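 active means highest replicate inhibition at or above 60% at 9 µM, even if other replicates fall short; inactive means all replicates below 60% inhibition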;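 further: 0% = neutral control wells and 100% = 4 µM acridine orange control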
CAL PDZ FP-2 = blocks peptide binding to the human CAL PDZ domain. purified CAL PDZ, TMR-peptide fluorescence polarization, 1 h. AID 602252. 300,000 compounds, 0.92% hits. inhibition, % at 24.9 µM;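 active means mean inhibition of at least 30% with at least half of replicates also reaching 30%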;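 further: 0% = DMSO neutral control and 100% = excess unlabeled competitor peptide PRC23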
Keap1-Nrf2 PPI = inhibitors of human Keap1-Nrf2 protein-protein interaction; 340,000 compounds, 0.15% hits; Q14145; Keap1 Kelch-Nrf2 peptide fluorescence polarization, 1536-well; inhibition, % at 9.4 µM; in the data active means inhibition above about 12%;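 further: human Keap1 Kelch domain with fluorescein labeled Nrf2 9mer peptide probe; 0% = neutral control wells and 100% = peptide positive control; higher means more block of Keap1 binding to Nrf2 peptide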
Target sequence (Q14145 whole entry, looked up, the tested form may be a part): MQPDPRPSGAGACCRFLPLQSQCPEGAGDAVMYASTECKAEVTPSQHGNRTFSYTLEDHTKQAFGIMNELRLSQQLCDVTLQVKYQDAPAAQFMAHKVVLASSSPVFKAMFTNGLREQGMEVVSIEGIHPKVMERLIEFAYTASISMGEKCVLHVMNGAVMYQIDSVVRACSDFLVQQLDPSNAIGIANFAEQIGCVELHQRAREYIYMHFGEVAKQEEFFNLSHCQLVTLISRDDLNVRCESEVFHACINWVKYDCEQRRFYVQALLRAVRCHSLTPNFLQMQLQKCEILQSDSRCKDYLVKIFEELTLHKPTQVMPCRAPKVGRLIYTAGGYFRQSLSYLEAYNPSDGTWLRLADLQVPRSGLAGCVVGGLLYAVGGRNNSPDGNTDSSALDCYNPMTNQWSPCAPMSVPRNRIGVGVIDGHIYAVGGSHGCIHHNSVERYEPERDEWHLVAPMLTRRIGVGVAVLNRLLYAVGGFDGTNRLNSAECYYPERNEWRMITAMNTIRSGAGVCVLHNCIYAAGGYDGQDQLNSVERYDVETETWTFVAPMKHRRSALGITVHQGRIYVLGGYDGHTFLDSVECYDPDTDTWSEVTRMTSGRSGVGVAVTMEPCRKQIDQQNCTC
miR-122 sensor = miR-122 inhibition in Huh7 cells; Huh7 miR-122 Renilla luciferase sensor, 48 h; neutral wells = 0, positive control = 100; activation (reporter increase), % at 12.5 µM; 340,000 compounds, 0.3% hits;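 active means mean replicate activation score at least 90 and every replicate individually at or above 90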;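 further: higher luciferase means less miR-122 activity so hits act as miR-122 inhibitors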
Starred values were filed as active, the others as inactive; . = not tested or not shown; + = active, no number; [ ] = dose if it differs, or a comment. Hits are enriched below; roughly 1.1% of the tested compounds scored in any of these assays.

SMILES | CAL PDZ FP-1 | LANA DNA inh | CAL PDZ FP-2 | Keap1-Nrf2 PPI | miR-122 sensor
C[C@@H]1CCCCO[C@H](CN(C)C(=O)c2ccncc2)[C@H](C)CN([C@@H](C)CO)C(=O)c2cc(NC(=O)C3CCCCC3)ccc2O1 | . | . | . | . | 11[16.7 µM]
C/C=C/c1ccc2c(c1)O[C@@H](CN(C)C(=O)Cc1ccccc1)[C@H](C)CN([C@H](C)CO)S2(=O)=O | . | . | . | . | 13[16.7 µM]
Cc1ccc(S(=O)(=O)Nc2ccccc2C(=O)N2CCN(C)CC2)cc1 | 1 | 1 | 44* | 2 | -5
Cc1cc(=O)c(C(=O)O)nn1-c1ccccc1C(F)(F)F | 0 | 0 | . | -4 | 4
CCC(=O)N1C[C@@H]2[C@H](c3ccccc31)[C@H](CO)N2Cc1ccccc1F | . | . | . | . | 17[16.7 µM]
CCCC#Cc1cnc2c(c1)C(=O)N([C@@H](C)CO)C[C@@H](C)[C@H](CN(C)C(=O)c1cccnc1)O2 | . | . | . | . | -4[16.7 µM]
COc1cccc(S(=O)(=O)Nc2ccc3c(c2)OC[C@@H](C)NC[C@H](C)[C@H](OC)CN(C)C3=O)c1 | . | . | . | . | -9[16.7 µM]
C=CCNS(=O)(=O)c1cc(S(=O)(=O)NCC=C)c(OC)cc1OC | 0 | -1 | 0 | -1 | .
CCOC(=O)C1CCN(c2nc(-c3ccc(C)cc3)nc3ccccc23)CC1 | -2 | 2 | 85* | -3 | .
O=C(NNC(=O)c1ccccc1[N+](=O)[O-])c1csc(N2CCOCC2)n1 | -2 | -1 | 49* | -8 | -2
Cc1ccc(NC(=O)COc2ccc(Br)cc2CO)cc1 | -3 | 0 | . | -6 | 284*
O=C(C[C@@H]1CC[C@H](NC(=O)C2CC2)[C@@H](CO)O1)NC1CCC1 | . | . | . | . | -7[16.7 µM]
O=C(C[C@H]1C[C@H]2c3cc(NC(=O)C4CCC4)ccc3O[C@H]2[C@@H](CO)O1)NCc1cc(F)ccc1F | . | . | . | . | 5[16.7 µM]
O=C(CSc1nnc(CNC(=O)c2c(F)cccc2Cl)o1)Nc1ccccc1 | -2 | 0 | -5 | -2 | -3
Nc1ccc(Nc2nc(-c3cc4ccccc4oc3=O)cs2)cc1 | 0 | -1 | 48* | 2 | -3
COc1ccc(NC(=O)NC2(C(=O)N3CCN(C)CC3)CCCCC2)cc1 | 10 | -1 | 61* | 0 | 3
Cc1nn2c(-c3ccc(F)cc3)ccnc2c1Cl | 1 | 0 | 61* | 2 | 1
CCS(=O)(=O)N1CCN(S(=O)(=O)c2ccccc2[N+](=O)[O-])CC1 | 0 | -3 | -6 | -4 | 8
CCOC(=O)c1[nH]c(C)c(C(=O)Nc2ccccc2C)c1C | -1 | -1 | . | 3 | 138*
Cc1ccc(S(=O)(=O)Nc2ccc3c(c2)C(=O)N([C@H](C)CO)C[C@@H](C)[C@@H](CN(C)C(=O)Nc2c(C)noc2C)OCCCC[C@@H](C)O3)cc1 | . | . | . | . | 1[16.7 µM]
CC(=O)N1c2ccc(S(=O)(=O)NCCc3ccccc3)cc2CC1C (configuration not stated) | -2 | -2 | -4 | 0 | 153*
Cc1cc(NCC2CCCO2)n2c(nc3ccccc32)c1C#N (configuration not stated) | -2 | 2 | -2 | 1 | -5
CC(C)c1nc2oc3c(NCC4CCCO4)ncnc3c2c2c1COC(C)(C)C2 (configuration not stated) | -1 | -2 | -6 | 1 | 194*
Cc1c(N2C(=O)c3ccc(Br)cc3C2=O)c(=O)n(-c2ccccc2)n1C | -1 | -2 | 36* | 1 | -17
C[C@H](CO)N1C[C@H](C)[C@H](CN(C)C(=O)Nc2ccc(F)cc2)Oc2ccc(NC(=O)C3CCCCC3)cc2CC1=O | . | . | . | . | -4[16.7 µM]
CC1CCCN(C(=O)COC(=O)/C=C/c2ccc(C(F)(F)F)cc2)C1 (configuration not stated) | -1 | 1 | 72* | 3 | -3
Cc1cc(C)c(/C=N/NC(=O)c2nnn(-c3nonc3N)c2CN2CCC(C)CC2)c(C)c1 | -1 | 0 | 38* | -2 | 6
Cc1ccccc1-c1cnc2c(c1)C(=O)N([C@H](C)CO)C[C@H](C)[C@H](CN(C)C(=O)c1cccnc1)O2 | . | . | . | . | -5[16.7 µM]
Cc1ccc(Cl)cc1N1CCN(C(=O)Cc2csc(Nc3nc(=S)[nH]c4ccccc34)n2)CC1 | -3 | 1 | -2 | -9 | .
Fc1ccc(Cn2nnc3ccccc32)cc1 | . | -1 | 123* | -1 | -8
